Measured values as given in the array DNA melting data of Ke et al. (doi:10.1101/2024.01.08.574731).

Assays:
[1] = folding enthalpy; higher = less favourable; fluorescence melt of hairpins on a sequencing array, two-state fit; conditions: sodium 0.088 M
Method in brief: (§1)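 Library hairpins on a sequenced MiSeq flow cell carried annealed Cy3 and quencher oligos, and their Cy3 fluorescence was imaged in 50 mM Na-HEPES pH 8.0 with 25 mM NaCl, in 2.5 °C steps up to 60 °C. Signals were normalised to Cy3 before quenching and to control constructs. Melting temperature and folding enthalpy were obtained from bootstrapped two-state fits, combined by inverse-variance weighting across four replicates, and the fitted temperatures were then raised by 9.35 °C to match UV melts.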

[2] = melting temperature; fluorescence melt of hairpins on a sequencing array, two-state fit, raised by 9.35 °C to match UV melts; conditions: sodium 0.088 M
Method in brief: as §1

Row | Sequence | folding enthalpy [1] [kcal/mol] | Tm [2] [°C]
1 | GCTTGGCGAAAGCCAGC (((.(((....)))))) | -14.3 | 59
2 | GCTTACGAAAGTAAGAGC ((((((....)))..))) | -18.5 | 45.4
3 | GAACGCGAAAGCGTCTTC ((((((....)))..))) | -21.6 | 62.6
4 | GCAGTCGAAAGACCATGC ((((((....)))..))) | -16.2 | 35.1
5 | GCCACGCGAAAGCGTTGC ((.((((....)))).)) | -20.2 | 57.6
6 | GTGTGGCGAAAGCCTCAC (((.(((....))).))) | -29.7 | 58.9
7 | GCTCTGCGAAAGCAAGGC ((..(((....)))..)) | -17.7 | 46.9
8 | GATCTAGTTCTAGATC ((((((....)))))) | -34.8 | 46.6
9 | GTAATCGAAAGATTTAC ((((((....))).))) | -14.7 | 33.3
10 | GGTGGCGGAAACGTCGCC ((.(.((....)).).)) | -39.9 | 54.2
11 | GAAATACGAAAGTACTTC (((.(((....))).))) | -15.7 | 29.5
12 | CGCGGAAAGCTCCGCG ((((((....)))))) | -28.3 | 68.7
13 | GGTGGGCGAAAGCCAACC (((.(((....))).))) | -28.7 | 64.1
14 | GATGGCGAAAGCCTGATC ((((((....)))..))) | -11 | 33.6
15 | GATCAGAGACCTGATC ((((((....)))))) | -34.6 | 45.6
16 | GATCACCTTTGTGATC ((((((....)))))) | -42.4 | 55
17 | CGCACTCGGAAACGAGCG (((..(((....)))))) | -14.1 | 39.9
18 | GTACATGGAAACGTGTAC (((((.(....).))))) | -32.1 | 45.8
19 | GATTACGAAAGTAGAATC ((((((....)))..))) | -14.4 | 27.4
20 | GCGTGGCGAAAGCGGCGC (((..((....))..))) | -40.4 | 67.7
21 | GCTCCCGAAAGGGACAGC ((((((....)))..))) | -12.6 | 44.7
22 | GGTGGGGGAAACCCCATC (.(((((....))))).) | -24.2 | 51.3
23 | GTCTGCGAAAGCACCGAC ((((((....)))..))) | -12.7 | 32.3

Row | Sequence | folding enthalpy [1] [kcal/mol] | Tm [2] [°C]
24 | GGATTGCCGAAAGGCTCC (((..(((....)))))) | -8.38 | 37.6
25 | GTAACAGGAAACTGTTAC (((((((....))))))) | -43.6 | 55.4
26 | GTAGCAGGAAACCGCTAC (((((.(....).))))) | -32.4 | 48.5
27 | GCTCATGGAAACATGAGC (((((((....))))))) | -33 | 67.6
28 | GATACCGAAAGGTAATC ((((((....))).))) | -18.9 | 39
29 | GCATCAGGAAACTGACGC ((.((((....)))).)) | -30 | 44.5
30 | GCCGTACGAAAGTAGGC (((.(((....)))))) | -33.6 | 67.4
31 | GGGAATCGAAAGATACCC (((.(((....))).))) | -30.1 | 49.6
32 | GAGTTTCCGAAAGGACTC (((..(((....)))))) | -13.3 | 30
33 | GATCTGTGTCAGATC ((((((...)))))) | -34.1 | 50.6
34 | GGGGATGGAAACACCCCC ((((.((....)).)))) | -26.4 | 49
35 | GATCGTAACAACGATC ((((((....)))))) | -35.4 | 55
36 | GTTGTCGAAAGACTCAAC ((((((....)))..))) | -11.7 | 27.7
37 | GAGATCGGAAACAATCTC (((((.(....).))))) | -15.3 | 32.5
38 | GTAGAGCCGAAAGGCTAC (((..(((....)))))) | -10.5 | 34.6
39 | GGCGGCGAAAGCCGTGCC ((((((....)))..))) | -10.1 | 57.7
40 | GTGAGAGGAAACTCCCAC (((.(((....))).))) | -24.7 | 36.6
41 | GACGACGAAAGTCTCGTC ((((((....)))..))) | -17.1 | 46.9
42 | GACAGCGAAAGCTGTGTC ((((((....)))..))) | -10.8 | 56.9
43 | CCGGAGAAATCCGG (((((....))))) | -21.4 | 56.5
44 | GGCATCGCGAAAGCGGCC (((..(((....)))))) | -17.4 | 54.9
45 | GTATTGGAAACAATAC ((((((....)))))) | -26.9 | 46.5
46 | GCCTAGCGAAAGCAGGGC (((..((....))..))) | -24 | 62.4

Row | Sequence | folding enthalpy [1] [kcal/mol] | Tm [2] [°C]
47 | GATCACAGAAGTGATC ((((((....)))))) | -37.4 | 54.4
48 | GATCCAGTAGTGGATC ((((((....)))))) | -32 | 54.2
49 | GTCTGAGGAAACCCAGAC (((((.(....).))))) | -31.8 | 45.9
50 | GTATGAGGAAACTCGTAC (((.(((....))).))) | -33.4 | 44
51 | GCCGCTGGAAACAGTGGC (((.(((....))).))) | -50.7 | 62.9
52 | GATCAATTTCTTGATC ((((((....)))))) | -39.3 | 43.3
53 | GTGAAGAAATTCAC (((((....))))) | -18.8 | 38.3
54 | GGGCGTCGAAAGACCCC (((.(((....)))))) | -37.1 | 58.9
55 | GATCTGAAAGCAGATC ((((((....)))))) | -26.4 | 42.1
56 | GCCTAGCGAAAGCACGGC (((..((....))..))) | -20.3 | 54.9
57 | GGTGTTGGAAACAATACC (((.(((....))).))) | -39.7 | 47.4
58 | GTAAGTGGAAACACCTAC (((.(((....))).))) | -16.8 | 29.2
59 | GATCTCACACGAGATC ((((((....)))))) | -41.5 | 52.4
60 | CGTGCGGAAACGCTCACG ((((((....)))..))) | -18.3 | 39.9
61 | GATCCGCGAAAGCGCATC (((.(((....))).))) | -14.1 | 36.5
62 | GCAGTGCGAAAGCAACGC ((..(((....)))..)) | -15.1 | 58.7
63 | GTTCAAGGAAACCTGAAC (((((.(....).))))) | -30.1 | 35.6
64 | GCCGGGCGAAAGCCGCGC ((..(((....)))..)) | -15.2 | 60.1
65 | GTGGCTGGAAACGGTCAC (((.(.(....).).))) | -30.7 | 44.5
66 | GCGTGAGGAAACCCACGC (((((.(....).))))) | -42.2 | 57.7
67 | GCTTAGCGAAAGCTATGC ((.((((....)))).)) | -26.6 | 59.5
68 | GAATACGAAAGTAGTTC ((((((....))).))) | -10.9 | 26.8
69 | GGTCTTGGAAACAAGGCC ((.((((....)))).)) | -48.6 | 54.7
